ChEMBL document CHEMBL3352384, “Synthesis and biological activity of new salicylanilide N,N-disubstituted carbamates and thiocarbamates” (Bioorg Med Chem, 2014)
Converted amounts (≈) assume the structure as drawn.

Test system: not listed separately
Assay: Selectivity index, ratio of IC50 for human HepG2 cells to MIC for Trichophyton mentagrophytes 445
Details: not given
For CN(C)C(=S)Oc1ccc(Cl)cc1C(=O)Nc1ccc(F)cc1, the “Selectivity Index” value was 15.
With CN(C)C(=S)Oc1ccc(Cl)cc1C(=O)Nc1ccc(Br)cc1 the “Selectivity Index” value was 843.9.

Test system: Mycobacterium avium
Assay: Antimycobacterial activity against Isoniazid, rifampicin, ofloxacin and ethambutol-resistant Mycobacterium avium 330/88 assessed as complete growth inhibition after 21 days
Format: functional
Details: 330/88, 504 h
Summary of the method: (§1)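 M. tuberculosis 331/88 (H37Rv) inoculum diluted 10-3, M. avium 330/88 diluted 10-5. MIC is the lowest concentration giving complete growth inhibition. Isoniazid and p-aminosalicylic acid as references. Quadruplicate, repeated twice.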
Work on CN(C)C(=S)Oc1ccc(Cl)cc1C(=O)Nc1ccc(F)cc1 yielded an MIC of 32 µM (≈ 11.3 µg/mL).
CN(C)C(=S)Oc1ccc(Cl)cc1C(=O)Nc1ccc(Br)cc1 gave an MIC of 16 µM (≈ 6.62 µg/mL).

Test system: Mycobacterium kansasii
Assay: Antimycobacterial activity against Mycobacterium kansasii 235/80 assessed as complete growth inhibition after 7 days
Format: functional
Details: 235/80, 168 h
Summary of the method: (§2)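 Dilutions of M. kansasii inoculum were 10-4 for strain 235/80 and 10-5 for clinical isolate 6509/96. MIC was the lowest concentration giving complete growth inhibition, run in quadruplicate and repeated twice.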
In the case of CN(C)C(=S)Oc1ccc(Cl)cc1C(=O)Nc1ccc(F)cc1, the MIC is reported as 16 µM (≈ 5.65 µg/mL).
Compound CN(C)C(=S)Oc1ccc(Cl)cc1C(=O)Nc1ccc(Br)cc1 has an MIC of 16 µM (≈ 6.62 µg/mL).

Test system: Mycobacterium kansasii
Assay: Antimycobacterial activity against clinical isolate Mycobacterium kansasii 6509/96 assessed as complete growth inhibition after 14 days
Format: functional
Details: 6509/96, 336 h
Summary of the method: as §2
CN(C)C(=S)Oc1ccc(Cl)cc1C(=O)Nc1ccc(F)cc1 gave an MIC of 32 µM (≈ 11.3 µg/mL).
For CN(C)C(=S)Oc1ccc(Cl)cc1C(=O)Nc1ccc(Br)cc1, the MIC was 32 µM (≈ 13.2 µg/mL).

Test system: Trichophyton mentagrophytes
Assay: Antimicrobial activity against Trichophyton mentagrophytes 445 after 72 hrs by microdilution method
Format: functional
Details: Trichophyton mentagrophytes, 445, 72 h
Summary of the method: (§3)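 Broth microdilution in RPMI 1640 with glutamine, with fluconazole and amphotericin B as references. For filamentous fungi, MIC is expressed as the IC50, i.e. the concentration giving 50% growth reduction versus control. Each determination was done twice.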
For CN(C)C(=S)Oc1ccc(Cl)cc1C(=O)Nc1ccc(F)cc1, the MIC was 7.81 µM (≈ 2.76 µg/mL).
CN(C)C(=S)Oc1ccc(Cl)cc1C(=O)Nc1ccc(Br)cc1 gave an MIC of 1.95 µM (≈ 0.807 µg/mL).

Test system: Mycobacterium kansasii
Assay: Antimycobacterial activity against Mycobacterium kansasii 235/80 assessed as complete growth inhibition after 21 days
Format: functional
Details: 235/80, 504 h
Summary of the method: as §2
CN(C)C(=S)Oc1ccc(Cl)cc1C(=O)Nc1ccc(F)cc1 showed an MIC of 32 µM (≈ 11.3 µg/mL).
In the case of CN(C)C(=S)Oc1ccc(Cl)cc1C(=O)Nc1ccc(Br)cc1, the MIC is reported as 16 µM (≈ 6.62 µg/mL).

Test system: Mycobacterium tuberculosis
Assay: Antimycobacterial activity against Mycobacterium tuberculosis H37Rv 331/88 assessed as complete growth inhibition after 21 days
Format: functional
Details: H37Rv 331/88, 504 h
Summary of the method: as §1
CN(C)C(=S)Oc1ccc(Cl)cc1C(=O)Nc1ccc(F)cc1 showed an MIC of 16 µM (≈ 5.65 µg/mL).
CN(C)C(=S)Oc1ccc(Cl)cc1C(=O)Nc1ccc(Br)cc1 gave an MIC of 8 µM (≈ 3.31 µg/mL).

Test system: Mycobacterium tuberculosis
Assay: Antimycobacterial activity against Mycobacterium tuberculosis H37Rv 331/88 assessed as complete growth inhibition after 14 days
Format: functional
Details: H37Rv 331/88, 336 h
Summary of the method: as §1
In the case of CN(C)C(=S)Oc1ccc(Cl)cc1C(=O)Nc1ccc(F)cc1, the MIC is reported as 8 µM (≈ 2.82 µg/mL).
CN(C)C(=S)Oc1ccc(Cl)cc1C(=O)Nc1ccc(Br)cc1 showed an MIC of 8 µM (≈ 3.31 µg/mL).

Test system: Staphylococcus epidermidis
Assay: Antimicrobial activity against Staphylococcus epidermidis H 6966/08 after 24 hrs by microdilution method
Format: functional
Details: H 6966/08, 24 h
Summary of the method: (§4)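 Broth microdilution in Mueller-Hinton broth, compounds dissolved in DMSO, final concentrations 500 to 0.49 µM. Benzylpenicillin and bacitracin were run as comparators. MIC was taken as 95% (IC95) or greater growth reduction versus control. Each determination was done twice.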
For CN(C)C(=S)Oc1ccc(Cl)cc1C(=O)Nc1ccc(F)cc1, the MIC was 31.2 µM (≈ 11 µg/mL).
With CN(C)C(=S)Oc1ccc(Cl)cc1C(=O)Nc1ccc(Br)cc1 the MIC was 0.49 µM (≈ 0.203 µg/mL).

Test system: Staphylococcus aureus
Assay: Antimicrobial activity against Staphylococcus aureus CCM 4516/08 after 24 hrs by microdilution method
Format: functional
Details: CCM 4516/08, 24 h
Summary of the method: (§5)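 Mueller-Hinton broth microdilution; compounds dissolved in DMSO, final concentrations 500 to 0.49 µM. […] Benzylpenicillin and bacitracin as comparators. Each determination done twice.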
In the case of CN(C)C(=S)Oc1ccc(Cl)cc1C(=O)Nc1ccc(F)cc1, the MIC is reported as 15.6 µM (≈ 5.51 µg/mL).
For CN(C)C(=S)Oc1ccc(Cl)cc1C(=O)Nc1ccc(Br)cc1, the MIC was 0.49 µM (≈ 0.203 µg/mL).

Test system: Mycobacterium kansasii
Assay: Antimycobacterial activity against Mycobacterium kansasii 235/80 assessed as complete growth inhibition after 14 days
Format: functional
Details: 235/80, 336 h
Summary of the method: as §2
Work on CN(C)C(=S)Oc1ccc(Cl)cc1C(=O)Nc1ccc(F)cc1 yielded an MIC of 32 µM (≈ 11.3 µg/mL).
Work on CN(C)C(=S)Oc1ccc(Cl)cc1C(=O)Nc1ccc(Br)cc1 yielded an MIC of 16 µM (≈ 6.62 µg/mL).

Test system: Staphylococcus aureus
Assay: Antimicrobial activity against methicillin-resistant Staphylococcus aureus H 5996/08 after 48 hrs by microdilution method
Format: functional
Details: H 5996/08, 48 h
Summary of the method: as §5
CN(C)C(=S)Oc1ccc(Cl)cc1C(=O)Nc1ccc(F)cc1 gave an MIC of 31.2 µM (≈ 11 µg/mL).
For CN(C)C(=S)Oc1ccc(Cl)cc1C(=O)Nc1ccc(Br)cc1, the MIC was 0.49 µM (≈ 0.203 µg/mL).

Test system: not listed separately
Assay: Selectivity index, ratio of IC50 for human HepG2 cells to MIC for methicillin-resistant Staphylococcus aureus H 5996/08
Details: not given
Summary of the method: (§6)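 Selectivity index = HepG2 IC50 / MIC. HepG2 cells (passage 3–4) grown in Eagle's MEM with 10% FBS, L-glutamine and non-essential amino acids. Compounds added from DMSO, eight concentrations in triplicate, tetrazolium-reduction colorimetric read-out. IC50 is the concentration reducing viability to 50% of control; 10% DMSO as 0% viability.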
With CN(C)C(=S)Oc1ccc(Cl)cc1C(=O)Nc1ccc(F)cc1 the “Selectivity Index” value was 3.7.
With CN(C)C(=S)Oc1ccc(Cl)cc1C(=O)Nc1ccc(Br)cc1 the “Selectivity Index” value was 174.8.

Test system: Enterococcus sp.
Assay: Antimicrobial activity against Enterococcus sp. J 14365/08 after 48 hrs by microdilution method
Format: functional
Details: J 14365/08, 48 h
Summary of the method: as §4
Work on CN(C)C(=S)Oc1ccc(Cl)cc1C(=O)Nc1ccc(F)cc1 yielded an MIC of over 500 µM.
Compound CN(C)C(=S)Oc1ccc(Cl)cc1C(=O)Nc1ccc(Br)cc1 has an MIC of over 500 µM.

Test system: Staphylococcus aureus
Assay: Antimicrobial activity against Staphylococcus aureus CCM 4516/08 after 48 hrs by microdilution method
Format: functional
Details: CCM 4516/08, 48 h
Summary of the method: as §5
Compound CN(C)C(=S)Oc1ccc(Cl)cc1C(=O)Nc1ccc(F)cc1 has an MIC of 31.2 µM (≈ 11 µg/mL).
Compound CN(C)C(=S)Oc1ccc(Cl)cc1C(=O)Nc1ccc(Br)cc1 has an MIC of 0.49 µM (≈ 0.203 µg/mL).

Test system: Staphylococcus epidermidis
Assay: Antimicrobial activity against Staphylococcus epidermidis H 6966/08 after 48 hrs by microdilution method
Format: functional
Details: H 6966/08, 48 h
Summary of the method: as §4
In the case of CN(C)C(=S)Oc1ccc(Cl)cc1C(=O)Nc1ccc(F)cc1, the MIC is reported as 31.2 µM (≈ 11 µg/mL).
For CN(C)C(=S)Oc1ccc(Cl)cc1C(=O)Nc1ccc(Br)cc1, the MIC was 0.49 µM (≈ 0.203 µg/mL).

Test system: Mycobacterium avium
Assay: Antimycobacterial activity against Isoniazid, rifampicin, ofloxacin and ethambutol-resistant Mycobacterium avium 330/88 assessed as complete growth inhibition after 14 days
Format: functional
Details: 330/88, 336 h
Summary of the method: as §1
CN(C)C(=S)Oc1ccc(Cl)cc1C(=O)Nc1ccc(F)cc1 gave an MIC of 32 µM (≈ 11.3 µg/mL).
CN(C)C(=S)Oc1ccc(Cl)cc1C(=O)Nc1ccc(Br)cc1 showed an MIC of 16 µM (≈ 6.62 µg/mL).

Test system: Trichophyton mentagrophytes
Assay: Antimicrobial activity against Trichophyton mentagrophytes 445 after 120 hrs by microdilution method
Format: functional
Details: Trichophyton mentagrophytes, 445, 120 h
Summary of the method: as §3
In the case of CN(C)C(=S)Oc1ccc(Cl)cc1C(=O)Nc1ccc(F)cc1, the MIC is reported as 7.81 µM (≈ 2.76 µg/mL).
Work on CN(C)C(=S)Oc1ccc(Cl)cc1C(=O)Nc1ccc(Br)cc1 yielded an MIC of 1.95 µM (≈ 0.807 µg/mL).

Test system: not listed separately
Assay: Selectivity index, ratio of IC50 for human HepG2 cells to MIC for Mycobacterium tuberculosis H37Rv
Format: toxicity, cell-based
Details: read-out: Selectivity Index
Summary of the method: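 Selectivity index = HepG2 IC50 / MIC. HepG2 cells (passage 3–4) grown in Eagle's MEM with 10% FBS, L-glutamine and non-essential amino acids. Compounds added from DMSO, eight concentrations in triplicate, tetrazolium-reduction colorimetric read-out.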
CN(C)C(=S)Oc1ccc(Cl)cc1C(=O)Nc1ccc(F)cc1 showed a selectivity ratio of 7.3.
CN(C)C(=S)Oc1ccc(Cl)cc1C(=O)Nc1ccc(Br)cc1 showed a selectivity ratio of 10.7.

Test system: Mycobacterium kansasii
Assay: Antimycobacterial activity against clinical isolate Mycobacterium kansasii 6509/96 assessed as complete growth inhibition after 7 days
Format: functional
Details: 6509/96, 168 h
Summary of the method: as §2
CN(C)C(=S)Oc1ccc(Cl)cc1C(=O)Nc1ccc(F)cc1 showed an MIC of 16 µM (≈ 5.65 µg/mL).
With CN(C)C(=S)Oc1ccc(Cl)cc1C(=O)Nc1ccc(Br)cc1 the MIC was 16 µM (≈ 6.62 µg/mL).

Test system: Staphylococcus aureus
Assay: Antimicrobial activity against methicillin-resistant Staphylococcus aureus H 5996/08 after 24 hrs by microdilution method
Format: functional
Details: H 5996/08, 24 h
Summary of the method: as §5
Compound CN(C)C(=S)Oc1ccc(Cl)cc1C(=O)Nc1ccc(F)cc1 has an MIC of 31.2 µM (≈ 11 µg/mL).
In the case of CN(C)C(=S)Oc1ccc(Cl)cc1C(=O)Nc1ccc(Br)cc1, the MIC is reported as 0.49 µM (≈ 0.203 µg/mL).

Test system: HepG2
Assay: Cytotoxicity against human HepG2 cells assessed as reduction in cell viability after 24 hrs by MTS assay
Format: cell-based
Details: HepG2, 24 h
Summary of the method: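 HepG2 hepatocellular carcinoma cells (passage 3–4) were grown in Eagle's MEM with 10% FBS, 1% L-glutamine and non-essential amino acids. Compounds were added from DMSO at eight concentrations in triplicate, with 10% DMSO as the 0% viability control. Viability was read by tetrazolium salt reduction (CellTiter 96 AQueous One). IC50 is the concentration reducing viability to 50% of control.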
Compound CN(C)C(=S)Oc1ccc(Cl)cc1C(=O)Nc1ccc(F)cc1 has an IC50 of 117 µM.
CN(C)C(=S)Oc1ccc(Cl)cc1C(=O)Nc1ccc(Br)cc1 gave an IC50 of 85.6 µM.

Test system: not listed separately
Assay: Inhibition of Mycobacterium tuberculosis H37Rv isocitrate lyase assessed as glyoxylate phenyl hydrazone formation at 10 uM
Details: not given
With CN(C)C(=S)Oc1ccc(Cl)cc1C(=O)Nc1ccc(F)cc1 the inhibition was 7%.
Work on CN(C)C(=S)Oc1ccc(Cl)cc1C(=O)Nc1ccc(Br)cc1 yielded an inhibition of 11%.

Test system: Mycobacterium kansasii
Assay: Antimycobacterial activity against clinical isolate Mycobacterium kansasii 6509/96 assessed as complete growth inhibition after 21 days
Format: functional
Details: 6509/96, 504 h
Summary of the method: as §2
In the case of CN(C)C(=S)Oc1ccc(Cl)cc1C(=O)Nc1ccc(F)cc1, the MIC is reported as 32 µM (≈ 11.3 µg/mL).
CN(C)C(=S)Oc1ccc(Cl)cc1C(=O)Nc1ccc(Br)cc1 gave an MIC of 32 µM (≈ 13.2 µg/mL).

Test system: not listed separately
Assay: Selectivity index, ratio of IC50 for human HepG2 cells to MIC for atypical mycobacteria
Details: not given
Summary of the method: as §6
For CN(C)C(=S)Oc1ccc(Cl)cc1C(=O)Nc1ccc(F)cc1, the “Selectivity Index” value was 3.7.
For CN(C)C(=S)Oc1ccc(Cl)cc1C(=O)Nc1ccc(Br)cc1, the “Selectivity Index” value was 2.7.

Test system: Enterococcus sp.
Assay: Antimicrobial activity against Enterococcus sp. J 14365/08 after 24 hrs by microdilution method
Format: functional
Details: J 14365/08, 24 h
Summary of the method: as §4
For CN(C)C(=S)Oc1ccc(Cl)cc1C(=O)Nc1ccc(F)cc1, the MIC was over 500 µM.
Work on CN(C)C(=S)Oc1ccc(Cl)cc1C(=O)Nc1ccc(Br)cc1 yielded an MIC of over 500 µM.
